Most compounds without a hit are left out; they make up all but 1.8% or so of the library.
HTRA1 inhibitor: inhibitors of human serine peptidase HTRA1; Q92743; hit rate 0.5% among 340,000; inhibition, % at 5.96 µM; recombinant HTRA1, FP-rhodamine activity-based probe, fluorescence polarization; AID 504803; in the data active = inhibition above about 36%
DDE Tn7 FP inh: disrupts Tn7 cyclic peptide binding to fibrin D-Dimer-E complex. inhibition, % at 8.3 µM. AID 720508. FP displacement of FITC-Tn7 peptide from fibrin DD(E); 0% = median of compound wells per plate. hit rate 0.13% among 370,000;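 active = inhibition above the mean of compounds falling within the control limits plus 3 SD of them, cut at about 14% in these data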
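Also added: labelled Tn7 tracer, 0.1 µM; Assay system: human fibrin DD(E) protein; Amount: 2 µM fibrin DD(E); Schedule: 10 min compound pre-incubation, 3 h probe incubation at room temperature; Repeats: one replicate per compound; Read-out basis: percent inhibition; Measured by: fluorescence polarization of the labelled Tn7 tracer.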
DDE Tn6 FP inh: inhibitors of Tn6 peptide binding to human fibrin DD(E); P02675; Fibrin DD(E) TRITC-Tn6 fluorescence polarization displacement; inhibition, % at 8.3 µM; hit rate 0.21% among 370,000;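 active = inhibition above a per-campaign cutoff: mean of compounds within control limits plus 3 SD, cut at about 15% in these data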
ABHD4 inh: inhibits mouse alpha/beta hydrolase domain 4; Q8VD66; purified mABHD4, FP-Rh probe fluorescence polarization; inhibition, % at 8.92 µM; AID 720543; hit rate 0.54% among 370,000;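 active = inhibition exceeding the mean over every tested compound plus 3 SD, cut at about 30% in these data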
Target sequence (Q8VD66 whole entry, looked up, the tested form may be a part): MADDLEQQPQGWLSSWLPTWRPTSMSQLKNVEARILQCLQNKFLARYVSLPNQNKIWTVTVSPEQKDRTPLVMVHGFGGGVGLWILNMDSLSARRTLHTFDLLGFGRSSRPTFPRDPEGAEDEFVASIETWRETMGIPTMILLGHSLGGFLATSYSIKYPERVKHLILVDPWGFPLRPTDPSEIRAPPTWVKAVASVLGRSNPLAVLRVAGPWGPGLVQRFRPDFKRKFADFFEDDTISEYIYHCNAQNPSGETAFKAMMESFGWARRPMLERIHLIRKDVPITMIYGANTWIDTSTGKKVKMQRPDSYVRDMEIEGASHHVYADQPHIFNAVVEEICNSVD
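Material: mouse ABHD4 enzyme, wild type; Benchmarks: S159A mutant high control, sample median low control; Buffer or medium: HEPES pH 7.0, NaCl, Pluronic buffer; Signal: fluorescence polarization; Read-out: percent inhibition of probe binding, normalized to plate controls; Timing: pre-incubation 45 min, probe exposure 60 min, at 25 °C; Dosing: 8.92 µM, single dose.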
SIAE inh: blocks human sialic acid acetylesterase; AID 1053197; hit rate 0.69% among 370,000; Q9HAT2; SIAE FP-Rh probe binding, fluorescence polarization; inhibition, % at 9.66 µM;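 active = inhibition above a cutoff: mean of compounds within the control limits plus 3 SD of those, cut at about 17% in these data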
TCR CD3 inh: inhibitors of human TCR-CD3 interaction. hit rate 0.37% among 360,000. inhibition, % at 9.4 µM. TAMRA-labeled TCR probe fluorescence, biochemical;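 also: recombinant mutant TCR 2C K166C tagged with TAMRA read by polarization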
BSA TAMRA ctr: counter-screen for TCR-CD3 interaction inhibitors: BSA probe | shares compounds with TCR CD3 inh | TAMRA-labeled BSA probe fluorescence counterscreen | inhibition, % at 9.4 µM | hit rate 10% among 1,200 | AID 652035; in the data active = inhibition above about 23%
TCR-CD3 conf: confirmation of human TCR-CD3 interaction inhibitors; shares compounds with TCR CD3 inh; TAMRA-labeled TCR probe fluorescence binding assay; inhibition, % at 9.4 µM; hit rate 48% among 1,200; AID 652036
Of the large screens only hits and unclear results are named; the others gave an inactive call (follow-up assays come after a bar, where shown). Rule as the data show it, unless noted: active = inhibition above about 19%; inactive = the rest.

COc1ccc(N2CCN(C(c3cccs3)C(C)NC(=O)C(=O)N3CCCC3)CC2)cc1 (stereo not drawn)	TCR CD3 inh 20 | BSA TAMRA ctr inactive | TCR-CD3 conf inactive
CCOC(=O)C(NC(=O)c1ccccc1)=C1C=C(C)OC(C)=C1	none
Cc1ccc(S(=O)(=O)Nc2ccccc2F)cc1C(=O)NNC(=O)c1ccccc1O	TCR CD3 inh 19 | BSA TAMRA ctr inactive | TCR-CD3 conf 25
COc1ccc(C(=O)Nc2ccc(Cl)c(S(=O)(=O)Nc3ccccc3OC)c2)cc1	none
COc1ccc(N2CC(C(=O)N/N=C/c3cc([N+](=O)[O-])ccc3O)CC2=O)cc1 (stereo not drawn)	TCR CD3 inh 25 | BSA TAMRA ctr inactive | TCR-CD3 conf inactive
CC(=O)Nc1nnc(COc2ccc(Cl)cc2)s1	none
C=CCOC(=O)N[C@@H](c1cccc(OC)c1)[C@@H](C)/C=C/CC(=O)O	none (no result: HTRA1 inhibitor, TCR CD3 inh)
Nc1nc2ccccc2[nH]1	none
NNC(=O)c1nc[nH]c1C(=O)Nc1ccccn1	TCR CD3 inh 38 | BSA TAMRA ctr inactive | TCR-CD3 conf 25
COCCN(C(=O)CC1C(=O)NCCN1Cc1ccc(-c2ccccc2)cc1)C(C)C (stereo not drawn)	TCR CD3 inh 24 | BSA TAMRA ctr inactive | TCR-CD3 conf inactive
O=C(O)C1CC=CCC1C(=O)N1CCN(c2nc(-c3ccccc3Cl)c3cc(Br)ccc3n2)CC1 (stereo not drawn)	TCR CD3 inh 52 | BSA TAMRA ctr inactive | TCR-CD3 conf inactive
COc1cc(/C=C/C(=O)OCC(=O)N2CCC(C)CC2)ccc1O	none
CS(=O)(=O)N1CCC[C@]2(CC[C@H](CCC#N)O2)C1	none (no result: HTRA1 inhibitor, TCR CD3 inh)
Cc1ccc(NC(=O)C(C)OC(=O)c2ccc(NC(=O)CC#N)cc2)cc1S(=O)(=O)N1CCOCC1 (stereo not drawn)	TCR CD3 inh 27 | BSA TAMRA ctr inactive | TCR-CD3 conf inactive
OC(c1ccc(F)cc1)c1nc(-c2ccncc2)cs1 (stereo not drawn)	TCR CD3 inh 46 (no result: HTRA1 inhibitor) | BSA TAMRA ctr inactive | TCR-CD3 conf inactive
CC(=O)C1(C(=O)NC2CCCC2)CC(c2ccccc2C(F)(F)F)=NO1 (stereo not drawn)	none (no result: HTRA1 inhibitor, TCR CD3 inh)
CC(C)[C@@H](CO)NC(=O)[C@H]1O[C@@H](n2cnc3c(N)ncnc32)[C@H](O)[C@@H]1O	none (no result: HTRA1 inhibitor)
O=C(NCc1nnnn1-c1ccc(Cl)cc1)C1CC(=O)N(c2ccc(F)cc2)C1 (stereo not drawn)	none
Cn1c(SCC(=O)c2ccc(O)c(O)c2)nnc1-c1cccs1	TCR CD3 inh 23 | BSA TAMRA ctr inactive | TCR-CD3 conf inactive
COc1ccccc1NS(=O)(=O)c1cc(NC(=O)c2ccc(Cl)nc2)ccc1Cl	TCR CD3 inh 23 | BSA TAMRA ctr inactive | TCR-CD3 conf inactive
O=C(CCN1C(=O)/C(=C/c2ccc(Cl)cc2)SC1=S)NCCCn1ccnc1	TCR CD3 inh 23 | BSA TAMRA ctr inactive | TCR-CD3 conf 20
COc1ccc(NC(=O)NNC(=O)c2cc3ccccc3cc2O)cc1	TCR CD3 inh 25 | BSA TAMRA ctr inactive | TCR-CD3 conf 22
NC(=O)C1CCN(c2nc(-c3ccc(N)cc3)cs2)CC1	none (no result: HTRA1 inhibitor, TCR CD3 inh)
COc1ccc(N2CCN(c3ncnc4scc(-c5ccc(F)cc5)c34)CC2)cc1	none
O=C(NNC(=O)c1ccccc1OCc1ccccc1)c1ccccc1O	TCR CD3 inh 33 | BSA TAMRA ctr inactive | TCR-CD3 conf 19
Cc1ncc(CO)c(/C=N/NC(=O)c2cc3c(s2)CCCC3)c1O	TCR CD3 inh 38 | BSA TAMRA ctr inactive | TCR-CD3 conf 27

Screening data deposited in PubChem by The Scripps Research Institute Molecular Screening Center.
